Consider 16 compounds from ChEMBL document CHEMBL1944596, “7,8-dichloro-1-oxo-β-carbolines as a versatile scaffold for the development of potent and selective kinase inhibitors with unusual binding modes” (J Med Chem, 2012).

Active and inactive are the calls of the source.

Test [1] has as its target Tyrosine-protein kinase Fes/Fps (Homo sapiens) (UniProt P07332). Put plainly: Binding affinity to FES assessed as change in thermal denaturation at 10 uM by thermal stability shift assay. The essentials:
(§1)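 Each compound was screened across a kinase panel by thermal stability shift assay. The read-out was the shift in protein melting temperature (ΔTm, in °C) relative to the unliganded kinase. A ΔTm of 4.0 °C served as the hit cutoff.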

For test [2], the target named is T1, Cyclin-G-associated kinase (Homo sapiens) (UniProt O14976).
T1 sequence (whole entry): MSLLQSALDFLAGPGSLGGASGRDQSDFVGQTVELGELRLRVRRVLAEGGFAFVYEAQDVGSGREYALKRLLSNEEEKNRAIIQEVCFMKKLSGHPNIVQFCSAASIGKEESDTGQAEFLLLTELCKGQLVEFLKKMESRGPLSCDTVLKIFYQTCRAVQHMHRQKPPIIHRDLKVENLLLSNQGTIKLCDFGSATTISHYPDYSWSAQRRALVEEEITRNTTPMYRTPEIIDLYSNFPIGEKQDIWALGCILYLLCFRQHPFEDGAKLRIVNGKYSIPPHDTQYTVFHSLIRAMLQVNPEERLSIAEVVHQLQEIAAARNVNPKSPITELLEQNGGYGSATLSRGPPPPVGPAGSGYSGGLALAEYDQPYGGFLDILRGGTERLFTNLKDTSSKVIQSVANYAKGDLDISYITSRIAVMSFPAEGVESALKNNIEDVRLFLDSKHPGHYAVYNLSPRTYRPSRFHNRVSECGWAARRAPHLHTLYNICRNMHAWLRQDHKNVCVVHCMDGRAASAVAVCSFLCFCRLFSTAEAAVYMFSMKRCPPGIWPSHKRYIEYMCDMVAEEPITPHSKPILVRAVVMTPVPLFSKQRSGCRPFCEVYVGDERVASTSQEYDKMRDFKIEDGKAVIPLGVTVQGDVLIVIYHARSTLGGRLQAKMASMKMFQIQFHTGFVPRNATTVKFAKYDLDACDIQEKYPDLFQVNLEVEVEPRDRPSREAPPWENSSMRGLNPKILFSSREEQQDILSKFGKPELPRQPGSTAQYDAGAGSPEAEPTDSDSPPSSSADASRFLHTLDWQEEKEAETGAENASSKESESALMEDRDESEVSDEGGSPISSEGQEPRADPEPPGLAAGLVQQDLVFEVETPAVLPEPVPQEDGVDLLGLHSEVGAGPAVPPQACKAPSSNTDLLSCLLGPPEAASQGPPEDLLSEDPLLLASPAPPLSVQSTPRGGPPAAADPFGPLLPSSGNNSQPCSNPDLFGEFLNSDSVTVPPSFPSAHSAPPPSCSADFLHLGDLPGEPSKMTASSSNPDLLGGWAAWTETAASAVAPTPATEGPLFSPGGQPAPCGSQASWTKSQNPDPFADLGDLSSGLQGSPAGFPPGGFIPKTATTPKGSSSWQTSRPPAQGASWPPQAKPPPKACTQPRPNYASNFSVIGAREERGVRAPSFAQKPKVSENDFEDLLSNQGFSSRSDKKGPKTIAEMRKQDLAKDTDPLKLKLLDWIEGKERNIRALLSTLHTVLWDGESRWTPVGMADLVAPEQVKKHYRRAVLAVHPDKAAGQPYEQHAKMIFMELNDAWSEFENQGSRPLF
Put plainly: Binding affinity to GAK assessed as change in thermal denaturation at 10 uM by thermal stability shift assay. Summed up:
as §1

Test [3] has as its target T2, cAMP-dependent protein kinase catalytic subunit PRKX (Homo sapiens) (UniProt P51817).
T2 sequence (whole entry): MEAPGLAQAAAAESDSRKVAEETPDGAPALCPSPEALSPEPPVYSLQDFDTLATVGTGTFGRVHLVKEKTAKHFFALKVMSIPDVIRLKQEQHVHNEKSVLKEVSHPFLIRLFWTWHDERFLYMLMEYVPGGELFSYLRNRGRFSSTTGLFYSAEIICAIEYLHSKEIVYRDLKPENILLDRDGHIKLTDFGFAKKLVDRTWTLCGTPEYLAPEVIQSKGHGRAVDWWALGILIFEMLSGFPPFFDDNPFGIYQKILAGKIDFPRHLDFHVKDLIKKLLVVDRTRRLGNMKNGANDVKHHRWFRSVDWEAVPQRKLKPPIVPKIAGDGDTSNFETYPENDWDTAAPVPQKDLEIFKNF
Put plainly: Binding affinity to PRKX assessed as change in thermal denaturation at 10 uM by thermal stability shift assay. The essentials: as §1

Test [4] in a line: Binding affinity to RSK4beta assessed as change in thermal denaturation at 10 uM by thermal stability shift assay. Summed up:
as §1

In test [5] the target is BMP-2-inducible protein kinase (Homo sapiens) (UniProt Q9NSY1). The test can be described thus: Binding affinity to BIKE assessed as change in thermal denaturation at 10 uM by thermal stability shift assay. The essentials: as §1
Sequence of BMP-2-inducible protein kinase (Homo sapiens) (Q9NSY1 whole entry, looked up): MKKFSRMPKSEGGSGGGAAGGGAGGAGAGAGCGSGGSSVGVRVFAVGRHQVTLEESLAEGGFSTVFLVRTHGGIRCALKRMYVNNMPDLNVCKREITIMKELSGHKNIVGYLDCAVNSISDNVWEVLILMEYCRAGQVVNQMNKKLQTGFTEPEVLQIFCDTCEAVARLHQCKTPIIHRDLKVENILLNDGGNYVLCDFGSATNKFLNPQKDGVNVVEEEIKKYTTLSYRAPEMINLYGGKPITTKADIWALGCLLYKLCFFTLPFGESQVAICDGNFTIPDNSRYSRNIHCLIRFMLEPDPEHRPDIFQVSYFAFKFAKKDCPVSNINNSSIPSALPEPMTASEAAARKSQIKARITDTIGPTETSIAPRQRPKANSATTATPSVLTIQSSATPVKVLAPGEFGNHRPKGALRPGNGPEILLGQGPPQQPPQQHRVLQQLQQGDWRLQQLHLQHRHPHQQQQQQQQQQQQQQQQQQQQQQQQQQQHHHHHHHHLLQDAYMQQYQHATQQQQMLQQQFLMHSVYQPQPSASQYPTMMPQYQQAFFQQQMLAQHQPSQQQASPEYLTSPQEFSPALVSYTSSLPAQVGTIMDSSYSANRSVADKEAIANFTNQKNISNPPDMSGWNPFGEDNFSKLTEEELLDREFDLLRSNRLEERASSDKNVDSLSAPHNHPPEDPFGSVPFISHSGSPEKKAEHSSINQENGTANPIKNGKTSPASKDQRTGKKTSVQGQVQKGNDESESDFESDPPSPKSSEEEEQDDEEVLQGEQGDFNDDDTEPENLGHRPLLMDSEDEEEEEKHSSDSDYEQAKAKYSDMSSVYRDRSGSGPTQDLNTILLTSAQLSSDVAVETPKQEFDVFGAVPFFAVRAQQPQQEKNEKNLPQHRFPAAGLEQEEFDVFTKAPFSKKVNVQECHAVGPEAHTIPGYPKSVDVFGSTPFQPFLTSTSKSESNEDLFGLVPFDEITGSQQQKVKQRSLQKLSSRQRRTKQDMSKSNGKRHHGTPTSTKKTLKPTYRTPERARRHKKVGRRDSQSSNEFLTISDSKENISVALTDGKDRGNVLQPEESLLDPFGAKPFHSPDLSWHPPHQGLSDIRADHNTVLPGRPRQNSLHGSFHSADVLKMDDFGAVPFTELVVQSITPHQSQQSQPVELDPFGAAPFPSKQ
For test [6], the target named is Dual specificity protein kinase CLK1 (Homo sapiens) (UniProt P49759). Put plainly: Binding affinity to CLK1 assessed as change in thermal denaturation at 10 uM by thermal stability shift assay. Summed up: as §1
Sequence of Dual specificity protein kinase CLK1 (Homo sapiens) (P49759 whole entry, looked up): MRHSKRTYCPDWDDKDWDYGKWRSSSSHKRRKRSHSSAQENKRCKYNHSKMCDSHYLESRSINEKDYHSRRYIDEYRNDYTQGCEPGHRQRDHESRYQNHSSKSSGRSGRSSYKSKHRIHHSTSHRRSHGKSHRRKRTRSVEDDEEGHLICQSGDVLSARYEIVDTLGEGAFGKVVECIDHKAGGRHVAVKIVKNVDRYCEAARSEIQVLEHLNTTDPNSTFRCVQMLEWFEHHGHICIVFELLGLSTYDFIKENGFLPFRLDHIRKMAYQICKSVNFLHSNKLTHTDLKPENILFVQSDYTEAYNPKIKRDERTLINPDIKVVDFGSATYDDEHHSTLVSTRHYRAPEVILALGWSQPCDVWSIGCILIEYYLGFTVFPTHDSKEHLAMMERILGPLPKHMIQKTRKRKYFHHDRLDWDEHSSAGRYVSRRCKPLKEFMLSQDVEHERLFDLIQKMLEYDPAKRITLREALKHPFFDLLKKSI
The target of test [7] is Protein kinase C theta type (Homo sapiens, UniProt Q04759). The test can be described thus: Inhibition of PKCtheta using ATP as substrate.
Test [8] is described as follows: Inhibition of S6K using ATP as substrate.
Test [9] deals with Phosphatidylinositol 4,5-bisphosphate 3-kinase catalytic subunit gamma isoform (Homo sapiens, UniProt P48736). Put plainly: Inhibition of PI3Kgamma using ATP as substrate.
Test [10] is described as follows: Growth inhibition of human RS4:11 cells after 48 hrs by WST-1 assay. The format is functional, cell-based. To be noted: RS4-11, 48 h. Summed up: (§2)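 Compound (0–10 μM) added to the culture medium and incubated 48 h. Proliferation and viability read by WST-1 reagent. Survival expressed as percentage of control cultures and IC50 derived by curve fitting.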
For orientation: Formazan colour is commonly taken as a measure of viable cells.

A short description of test [11]: Growth inhibition of human SEM cells after 48 hrs by WST-1 assay. The format is functional, cell-based. Summed up:
as §2

For test [12], the target named is Vascular endothelial growth factor receptor 2 (Homo sapiens, UniProt P35968). The test can be described thus: Inhibition of KDR using ATP as substrate.
In test [13] the target is MAP kinase-activated protein kinase 5 (Homo sapiens, UniProt Q8IW41). Put plainly: Inhibition of MK5 using ATP as substrate.
For test [14], the target named is Serine/threonine-protein kinase mTOR (Homo sapiens, UniProt P42345). The test can be described thus: Inhibition of mTOR using ATP as substrate.
The target of test [15] is Phosphatidylinositol 4,5-bisphosphate 3-kinase catalytic subunit alpha isoform (Homo sapiens, UniProt P42336). Put plainly: Inhibition of PI3Kalpha using ATP as substrate.
Sequence of Phosphatidylinositol 4,5-bisphosphate 3-kinase catalytic subunit alpha isoform (P42336 whole entry, canonical isoform): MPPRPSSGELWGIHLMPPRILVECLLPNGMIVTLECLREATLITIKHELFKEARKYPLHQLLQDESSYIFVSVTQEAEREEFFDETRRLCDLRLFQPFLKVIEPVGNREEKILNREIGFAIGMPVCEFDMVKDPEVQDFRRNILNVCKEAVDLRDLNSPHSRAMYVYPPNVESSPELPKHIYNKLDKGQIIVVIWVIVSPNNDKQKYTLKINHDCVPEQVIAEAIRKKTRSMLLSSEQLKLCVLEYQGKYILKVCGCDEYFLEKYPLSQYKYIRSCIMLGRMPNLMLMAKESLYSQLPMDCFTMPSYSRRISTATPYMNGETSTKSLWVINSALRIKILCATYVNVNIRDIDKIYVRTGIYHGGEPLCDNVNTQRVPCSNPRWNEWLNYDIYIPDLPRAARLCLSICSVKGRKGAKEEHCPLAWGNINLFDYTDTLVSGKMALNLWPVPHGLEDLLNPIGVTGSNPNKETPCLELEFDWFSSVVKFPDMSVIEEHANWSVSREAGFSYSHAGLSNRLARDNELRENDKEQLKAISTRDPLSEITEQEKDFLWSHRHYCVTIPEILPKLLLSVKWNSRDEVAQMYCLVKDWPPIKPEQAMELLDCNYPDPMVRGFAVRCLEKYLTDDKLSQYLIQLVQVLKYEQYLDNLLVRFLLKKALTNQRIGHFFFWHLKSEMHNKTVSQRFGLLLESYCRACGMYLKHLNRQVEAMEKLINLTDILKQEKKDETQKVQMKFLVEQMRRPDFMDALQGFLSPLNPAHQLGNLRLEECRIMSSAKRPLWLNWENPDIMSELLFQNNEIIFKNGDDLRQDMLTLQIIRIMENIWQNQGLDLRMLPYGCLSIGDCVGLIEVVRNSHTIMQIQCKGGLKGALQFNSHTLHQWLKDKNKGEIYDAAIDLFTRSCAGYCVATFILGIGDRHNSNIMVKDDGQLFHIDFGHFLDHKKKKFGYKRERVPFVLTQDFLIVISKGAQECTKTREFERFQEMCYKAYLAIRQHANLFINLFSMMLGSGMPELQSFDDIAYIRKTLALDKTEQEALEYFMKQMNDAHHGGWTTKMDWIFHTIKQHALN
The target of test [16] is Phosphatidylinositol 4,5-bisphosphate 3-kinase catalytic subunit beta isoform (Homo sapiens, UniProt P42338). Put plainly: Inhibition of PI3Kbeta using ATP as substrate.
Sequence of Phosphatidylinositol 4,5-bisphosphate 3-kinase catalytic subunit beta isoform (P42338 whole entry, canonical isoform): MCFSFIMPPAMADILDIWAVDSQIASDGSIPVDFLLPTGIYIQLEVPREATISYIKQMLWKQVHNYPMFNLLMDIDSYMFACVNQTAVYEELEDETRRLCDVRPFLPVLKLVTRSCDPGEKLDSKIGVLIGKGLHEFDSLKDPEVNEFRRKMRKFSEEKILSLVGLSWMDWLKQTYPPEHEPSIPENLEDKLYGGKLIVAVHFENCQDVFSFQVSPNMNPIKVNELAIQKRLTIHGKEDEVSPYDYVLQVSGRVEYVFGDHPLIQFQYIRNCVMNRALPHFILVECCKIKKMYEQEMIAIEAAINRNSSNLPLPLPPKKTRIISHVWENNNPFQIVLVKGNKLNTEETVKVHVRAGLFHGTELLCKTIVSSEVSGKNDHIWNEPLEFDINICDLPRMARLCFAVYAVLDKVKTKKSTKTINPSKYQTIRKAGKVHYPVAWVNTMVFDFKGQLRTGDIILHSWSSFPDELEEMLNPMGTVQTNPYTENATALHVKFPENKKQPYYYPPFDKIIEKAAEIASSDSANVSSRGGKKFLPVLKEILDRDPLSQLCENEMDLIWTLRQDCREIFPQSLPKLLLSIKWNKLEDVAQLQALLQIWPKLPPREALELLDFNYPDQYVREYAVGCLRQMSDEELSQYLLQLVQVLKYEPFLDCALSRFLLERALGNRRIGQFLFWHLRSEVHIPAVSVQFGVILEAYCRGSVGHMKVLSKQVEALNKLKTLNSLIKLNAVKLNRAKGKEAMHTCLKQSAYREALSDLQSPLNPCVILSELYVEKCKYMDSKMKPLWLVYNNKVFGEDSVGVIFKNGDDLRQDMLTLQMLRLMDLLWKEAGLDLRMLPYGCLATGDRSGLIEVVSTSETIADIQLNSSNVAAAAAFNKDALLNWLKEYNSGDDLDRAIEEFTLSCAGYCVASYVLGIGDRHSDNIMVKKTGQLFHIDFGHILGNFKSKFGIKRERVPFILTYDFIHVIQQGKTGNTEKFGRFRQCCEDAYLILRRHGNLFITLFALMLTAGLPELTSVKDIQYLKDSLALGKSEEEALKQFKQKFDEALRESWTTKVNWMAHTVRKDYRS
Test [17] addresses Phosphatidylinositol 4,5-bisphosphate 3-kinase catalytic subunit delta isoform (Homo sapiens, UniProt O00329). The test can be described thus: Inhibition of PI3Kdelta using ATP as substrate.
Test [18] has as its target Serine/threonine-protein kinase pim-3 (Homo sapiens, UniProt Q86V86). Put plainly: Inhibition of PIM3 using ATP as substrate.
Test [19] concerns the target Receptor-type tyrosine-protein kinase FLT3 (Homo sapiens) (UniProt P36888). The test can be described thus: Inhibition of FLT3 using ATP as substrate.
In test [20] the target is Platelet-derived growth factor receptor alpha (Homo sapiens) (UniProt P16234). Put plainly: Inhibition of PDGFRalpha using ATP as substrate.

Sequence of Tyrosine-protein kinase Fes/Fps (Homo sapiens) (P07332 whole entry): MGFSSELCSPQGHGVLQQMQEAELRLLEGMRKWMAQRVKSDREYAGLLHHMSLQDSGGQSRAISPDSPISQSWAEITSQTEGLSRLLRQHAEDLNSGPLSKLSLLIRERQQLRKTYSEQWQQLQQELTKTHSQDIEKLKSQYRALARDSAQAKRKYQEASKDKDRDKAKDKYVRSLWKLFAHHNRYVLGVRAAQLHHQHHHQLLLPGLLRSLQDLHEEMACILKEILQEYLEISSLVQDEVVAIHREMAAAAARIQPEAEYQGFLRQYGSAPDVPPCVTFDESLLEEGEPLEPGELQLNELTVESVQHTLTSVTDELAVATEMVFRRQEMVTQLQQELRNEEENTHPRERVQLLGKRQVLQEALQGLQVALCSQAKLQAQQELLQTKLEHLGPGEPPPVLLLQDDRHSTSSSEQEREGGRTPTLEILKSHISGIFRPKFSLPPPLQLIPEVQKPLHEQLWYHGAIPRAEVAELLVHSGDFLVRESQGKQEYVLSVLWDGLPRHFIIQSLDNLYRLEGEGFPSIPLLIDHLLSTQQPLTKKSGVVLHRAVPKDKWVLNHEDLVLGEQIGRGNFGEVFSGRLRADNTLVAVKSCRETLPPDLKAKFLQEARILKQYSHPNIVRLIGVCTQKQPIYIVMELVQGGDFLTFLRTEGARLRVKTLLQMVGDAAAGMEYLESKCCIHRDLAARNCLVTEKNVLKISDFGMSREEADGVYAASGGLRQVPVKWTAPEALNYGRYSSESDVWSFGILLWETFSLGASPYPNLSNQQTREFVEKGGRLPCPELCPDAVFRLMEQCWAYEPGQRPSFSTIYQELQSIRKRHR

Broadly, the ΔTm is the change in melting temperature against a reference sample. Regarding `Cn1c2c(c3ccc(Cl)c(Cl)c31)C(C#N)C1(CCN(C(=O)OC(C)(C)C)CC1)NC2=O` (racemic), the shift in melting temperature (ΔTm) in [1] is 0.4 °C; in test [2], -0.2 °C; in test [3] it was 0.3 °C; in [4] it was -0.4 °C; in [5], 0 °C; in [6] it was 0.5 °C.

Regarding `Cn1c2c(c3ccc(Cl)c(Cl)c31)C(C#N)C(C)(C)NC2=O` (stereo not given), the ΔTm in [1] was -0.3 °C; in test [2] it was 2.8 °C; in [3], 2.8 °C; in test [4], 2.3 °C; in test [5], 2.8 °C; in test [6], 6.4 °C.

With `CC(=O)NCC1c2c(n(C)c3c(Cl)c(Cl)ccc23)C(=O)NC1(C)C` (racemic), the ΔTm came out at 0.4 °C in [1]; 0.5 °C in test [2]; 0.7 °C in test [3]; 0.4 °C in test [4]; 0.4 °C in test [5]; 2.6 °C in [6].

For the compound `CCN1CCC2(CC1)NC(=O)c1c(c3ccc(Cl)c(Cl)c3n1C)C2C#N` (racemic), the shift in melting temperature (ΔTm) in test [1] was 0.7 °C; in test [2] it was 0.9 °C; in test [3], 3.1 °C; in test [4] it was 0.2 °C; in [5], -0.5 °C; in test [6], 4 °C.

Take `Cn1c2c(Cl)c(Cl)ccc2c2cc[nH]c(=O)c21`: the ΔTm in [1] is 0.1 °C; in test [2] it was 3.3 °C; in [3], 0.3 °C; in [4], 4 °C; in test [5], 8.2 °C; in test [6] it was 4.6 °C.

Take `Cn1c2c(Cl)c(Cl)ccc2c2cn[nH]c(=O)c21`: the shift in melting temperature (ΔTm) in test [1] came to 0.2 °C; in test [2] it was 1.6 °C; in test [3], 0.3 °C; in test [4], 1.4 °C; in test [5], 5.3 °C; in test [6], 3.9 °C.

On to `Cn1c2c(c3ccc(Cl)c(Cl)c31)C(C#N)C1(CCCC1)NC2=O` (stereo not given), for which the ΔTm was 0 °C in test [1]; 1.2 °C in test [2]; 0.7 °C in [3]; 0.1 °C in [4]; 1.3 °C in test [5]; 4.8 °C in test [6].

As for `N#CC1c2c([nH]c3c(Cl)c(Cl)ccc23)C(=O)NC12CCCCC2` (racemic), the thermal shift (ΔTm) in test [1] is -0.4 °C; in test [2], 2.8 °C; in [3], 1 °C; in [4], -0.2 °C; in test [5], 1.1 °C; in test [6], 5.4 °C.

Turning to `Cn1c2c(Cl)c(Cl)ccc2c2cc(N)[nH]c(=O)c21`, the shift in melting temperature (ΔTm) turned out to be 0.4 °C in test [1]; 4.3 °C in test [2]; 0.8 °C in [3]; 1.2 °C in test [4]; 5.2 °C in test [5]; 5.9 °C in [6].

Consider `CCC1(CC)NC(=O)c2c(c3ccc(Cl)c(Cl)c3n2C)C1C#N` (stereo not given), for which the thermal shift (ΔTm) in test [1] was 0 °C; in [2], 1.2 °C; in [3] it was 0.8 °C; in test [4], -0.1 °C; in test [5], 1.2 °C; in test [6], 3.5 °C.

For the compound `CC1(C)NC(=O)c2[nH]c3c(Cl)c(Cl)ccc3c2C1C#N` (stereo not given), the ΔTm in [1] was -0.2 °C; in test [2], 2.5 °C; in [3] it was 1.2 °C; in [4], 0.1 °C; in [5], 1.2 °C; in [6] it was 5.3 °C.

Take `Cn1c2c(c3ccc(Cl)c(Cl)c31)C(CN)C(C)(C)NC2=O` (racemic): the ΔTm was determined as 0.3 °C in test [1]; 0.7 °C in test [2]; 3.3 °C in [3]; 0.7 °C in test [4]; 1.7 °C in test [5]; 5.1 °C in test [6].

A word on the IC50: it is the concentration at which inhibition is half-maximal. High values mean a need for much substance, low ones inhibition by little substance. Consider `Cn1c2c(c3ccc(Cl)c(Cl)c31)C(C#N)C1(CCNCC1)NC2=O` (racemic), for which the shift in melting temperature (ΔTm) worked out at 4 °C in test [1]; 1.4 °C in test [2]; 5.8 °C in test [3]; 0.8 °C in test [4]; 1 °C in test [5]; 7 °C in test [6]. In addition, the IC50 in test [7] turned out to be 1.4 µM; in [8], 0.23 µM; in [9] it was 3.1 µM; in test [10], 3.57 µM; in test [11], 4.68 µM; in test [12] it was 7.2 µM. Moreover, the concentration for half-maximal inhibition (IC50) in test [13] is 1.7 µM; in test [14], above 9.1 µM; in test [15], above 9.1 µM; in [16], 8.6 µM; in test [17], 4.7 µM; in test [18], 0.09 µM.

As to `CN1CCC2(CC1)NC(=O)c1c(c3ccc(Cl)c(Cl)c3n1C)C2C#N` (racemic), the shift in melting temperature (ΔTm) stood at 0.5 °C in [1]; 0.8 °C in test [2]; 3.3 °C in test [3]; 0.2 °C in test [4]; 0.8 °C in [5]; 5.7 °C in [6]. For the same compound, the inhibition result in test [19] and in test [20] was “inactive” in each case.

Consider `Cn1c2c(c3ccc(Cl)c(Cl)c31)C(C#N)C1(CCOCC1)NC2=O` (stereo not given), for which the ΔTm stood at 0 °C in test [1]; 1.3 °C in [2]; 1.4 °C in test [3]; 0 °C in [4]; 2.3 °C in [5]; 4.6 °C in test [6].

Turning to `Cn1c2c(c3ccccc31)C(C#N)C(C)(C)NC2=O` (stereo not given), the ΔTm in test [1] came out at 0 °C; in test [2], 0 °C; in test [3] it was 0.5 °C; in test [4] it was 0.1 °C; in test [5], 1.1 °C; in test [6], 2.4 °C.
